Broadly, the Kp is the ratio of the level in a tissue or fluid to that in plasma or blood.

The record followed here is ChEMBL document CHEMBL1154191, “Evaluation of spirocyclic 3-(3-fluoropropyl)-2-benzofurans as sigma1 receptor ligands for neuroimaging with positron emission tomography” (J Med Chem, 2009).

Series [1] in a line: Biodistribution in CD1 mouse gonad assessed per gram of wet tissue at 400 to 600 kBq, iv after 60 mins post-injection by gamma counting in presence of 1 mg/kg, ip sigma 1/sigma 2 receptor antagonist haloperidol treated before compound addition. It is filed as organism-based. Details: dose 1 mg/kg, route intravenous. As to conditions: in vivo, 1 h. The essentials: (§1)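 Blocking arm in fasted female CD-1 mice (n=5). […] Animals were killed at 60 min post-injection, and organs were weighed and γ-counted as % ID/g wet tissue. Percent change was taken against the 60 min control group, with two-tailed unpaired Student's t test.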

A short description of series [2]: Biodistribution in CD1 mouse adrenal gland assessed per gram of wet tissue at 400 to 600 kBq, iv after 120 mins post-injection by gamma counting. It is filed as ADME, organism-based. As to conditions: in vivo, 2 h. The method, boiled down: (§2)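 Female CD-1 mice (~8-12 weeks, 20-28 g) were fasted 24 h with free water. Conscious mice got 400-600 kBq [¹⁸F] tracer in saline by tail vein. At 5, 30, 60 or 120 min (n=4-5 per time) they were anesthetized, blood and urine sampled, then killed by cervical dislocation. Organs were weighed and γ-counted, giving % ID/g wet tissue.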

For series [3], the system named is Brain. Description: Biodistribution in CD1 mouse brain assessed per gram of wet tissue at 400 to 600 kBq, iv after 120 mins post-injection by gamma counting. It is filed as ADME, organism-based. The following applies: in vivo, 2 h. The essentials: as §2
Series [4] in a line: Ratio of drug level in cerebellum to plasma in CD1 mouse at 400 to 600 kBq, iv after 120 mins post-injection. It is filed as ADME, organism-based. The essentials: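 Female CD-1 mice (~8-12 weeks, 20-28 g), fasted 24 h with free water; 400-600 kBq tracer in 200 μL saline by tail vein into conscious animals. Killed at set times pi (n=4-5 per time); blood and organs weighed, γ-counted, expressed as % ID/g wet tissue; ratio from cerebellum and plasma uptake.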

Series [5] can be described thus: Biodistribution in CD1 mouse thymus assessed per gram of wet tissue at 400 to 600 kBq, iv after 5 mins post-injection by gamma counting. Type of series: ADME, organism-based. The following applies: in vivo. The method, boiled down: (§3)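 Female CD-1 mice (~8-12 weeks, 20-28 g), habituated ≥48 h and fasted 24 h with water available. The [18F] tracer (>150 GBq/μmol at end of synthesis) was given in 200 μL saline into the tail vein of conscious animals. At each time point, n=4-5, mice were anaesthetised, blood and urine sampled, then killed by cervical dislocation. Organs were weighed and γ-counted, and values calculated as % ID/g wet tissue.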

A further series relates to Heart. The series can be described thus: Biodistribution in CD1 mouse heart assessed per gram of wet tissue at 400 to 600 kBq, iv after 5 mins post-injection by gamma counting. The following applies: in vivo. It is filed as ADME, organism-based. The essentials:
as §2

Series [6] deals with Femur. The series can be described thus: Biodistribution in CD1 mouse femur assessed per gram of wet tissue at 400 to 600 kBq, iv after 60 mins post-injection by gamma counting. Type of series: ADME, organism-based. As to conditions: in vivo, 1 h. The essentials: as §2
A short description of series [7]: Biodistribution in CD1 mouse gonad assessed per gram of wet tissue at 400 to 600 kBq, iv after 30 mins post-injection by gamma counting. It is filed as ADME, organism-based. As to conditions: in vivo, 0.5 h. The essentials: as §2
The nature of series [8]: Biodistribution in CD1 mouse urine assessed as per gram of wet bladder at 400 to 600 kBq, iv after 60 mins post-injection by gamma counting. It is filed as ADME, organism-based. The following applies: in vivo, 1 h. The method, boiled down: as §3
The test system of series [9] is Muscle tissue. The series can be described thus: Biodistribution in CD1 mouse muscle assessed per gram of wet tissue at 400 to 600 kBq, iv after 60 mins post-injection by gamma counting. It is filed as ADME, organism-based. As to conditions: in vivo, 1 h. The method, boiled down:
as §3

The subject of series [10] is Brain. Description: Biodistribution in CD1 mouse brain assessed per gram of wet tissue at 400 to 600 kBq, iv after 5 mins post-injection by gamma counting. As to conditions: in vivo. It is filed as ADME, organism-based. The essentials: as §2
Series [11] concerns Liver. The series can be described thus: Biodistribution in CD1 mouse liver assessed per gram of wet tissue at 400 to 600 kBq, iv after 120 mins post-injection by gamma counting. Type of series: ADME, organism-based. The following applies: in vivo, 2 h. The essentials:
as §2

The subject of series [12] is Muscle tissue. The series can be described thus: Biodistribution in CD1 mouse muscle assessed per gram of wet tissue at 400 to 600 kBq, iv after 30 mins post-injection by gamma counting. Type of series: ADME, organism-based. The following applies: in vivo, 0.5 h. The method, boiled down:
as §3

The next series concerns Lung. Description: Biodistribution in CD1 mouse lung assessed per gram of wet tissue at 400 to 600 kBq, iv after 120 mins post-injection by gamma counting. As to conditions: in vivo, 2 h. It is filed as ADME, organism-based. The method, boiled down:
as §3

Series [13] relates to Mus musculus. The series can be described thus: Plasma concentration in CD1 mouse assessed per gram of wet tissue at 400 to 600 kBq, iv after 60 mins post-injection by gamma counting in presence of 1 mg/kg, ip sigma 1/sigma 2 receptor antagonist haloperidol treated before compound addition. As to conditions: in vivo, 1 h. More on the design: route intravenous. It is filed as organism-based. The essentials:
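Female CD-1 mice, fasted 24 h. […] Blood sampled and mice killed at 60 min pi. Samples weighed, γ-counted, %ID/g calculated. Compared with controls by two-tailed independent Student's t test.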

The test system of series [14] is Liver. Description: Biodistribution in CD1 mouse liver assessed increase in drug uptake at 400 to 600 kBq, iv after 60 mins post-injection by gamma counting in presence of 1 mg/kg, ip sigma 1/sigma 2 receptor antagonist haloperidol treated before compound addition. It is filed as organism-based. Details: dose 1 mg/kg, route intravenous. The following applies: in vivo, 1 h. The method, boiled down: as §1

The subject of the next series is Intestine. Description: Biodistribution in CD1 mouse intestine assessed per gram of wet tissue at 400 to 600 kBq, iv after 60 mins post-injection by gamma counting in presence of 1 mg/kg, ip sigma 1/sigma 2 receptor antagonist haloperidol treated before compound addition. It is filed as organism-based. Details: dose 1 mg/kg, route intravenous. The following applies: in vivo, 1 h. The method, boiled down: as §1

Series [15] deals with Femur. The series can be described thus: Biodistribution in CD1 mouse femur assessed per gram of wet tissue at 400 to 600 kBq, iv after 5 mins post-injection by gamma counting. As to conditions: in vivo. It is filed as ADME, organism-based. The method, boiled down:
as §2

Series [16] has as its system Mus musculus. The series can be described thus: Plasma concentration in CD1 mouse assessed per gram of wet tissue at 400 to 600 kBq, iv after 60 mins post-injection by gamma counting. As to conditions: in vivo, 1 h. It is filed as ADME, organism-based. The essentials: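 Female CD-1 mice (~8-12 weeks, 20-28 g), fasted 24 h with free access to water. 400-600 kBq [18F] tracer in 200 μL saline given by tail vein to conscious mice. At 5, 30, 60 or 120 min pi (n=4-5 per time) mice anaesthetised, blood taken, then euthanised. Samples weighed, γ-counted, %ID/g wet tissue calculated.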

For another series, the system named is Pancreas. The series can be described thus: Drug uptake in CD1 mouse pancreas at 400 to 600 kBq, iv after 120 mins post-injection by gamma counting relative to initial uptake. Type of series: ADME, organism-based. The following applies: in vivo, 2 h. The essentials:
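Organ % ID/g was measured by γ-counting after tail-vein injection of 400-600 kBq [18F] tracer in saline to fasted female CD-1 mice (n=4-5 per time). The 120 min pi value is expressed relative to the initial (5 min pi) uptake.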

A further series deals with Stomach. Description: Biodistribution in CD1 mouse stomach assessed per gram of wet tissue at 400 to 600 kBq, iv after 120 mins post-injection by gamma counting. Type of series: ADME, organism-based. As to conditions: in vivo, 2 h. The essentials:
as §3

Series [17] is described as follows: Metabolic stability in CD1 mouse brain at 200 to 300 MBq, iv after 60 mins post-injection by supelcosil C18 HPLC and TLC-radiochromatography. It is filed as ADME, organism-based. As to conditions: read-out: Stability. The method, boiled down:
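Mice received 200-300 MBq [18F] tracer in 200 μL 0.9% saline via the tail vein, and samples were taken at 45 and 60 min (n=2 per time). Plasma was obtained by centrifugation (2000g, 4 °C, 10 min); brain and liver were homogenised in ice-cold 50 mM TRIS-HCl pH 7.4. Samples were precipitated with ice-cold MeCN and centrifuged (4000g, 4 °C, 15 min), and supernatants were analysed by gradient radio-HPLC and radio-TLC, with HPLC fractions γ-counted.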

In a further series the test system is Cerebellum. Description: Biodistribution in CD1 mouse cerebellum assessed per gram of wet tissue at 400 to 600 kBq, iv after 60 mins post-injection by gamma counting. It is filed as ADME, organism-based. The following applies: in vivo, 1 h. The method, boiled down:
as §2

The nature of series [18]: Biodistribution in CD1 mouse urine assessed as per gram of wet bladder at 400 to 600 kBq, iv after 30 mins post-injection by gamma counting. Type of series: ADME, organism-based. The following applies: in vivo, 0.5 h. The essentials: as §3

Some results are limits rather than exact numbers.

Take `[18F]CCCC1OC2(CCN(Cc3ccccc3)CC2)c2ccccc21` (centres undefined): the Drug uptake in series [1] was determined as 4.92 %ID; in [2], 5.86 %ID; with Brain [3] it was 2.14 %ID; in series [5], 3.98 %ID; in the series with Heart, 6.52 %ID; in the series on Femur [6], 3.48 %ID. The Drug uptake in series [7] was 4.11 %ID; in series [8], 7.84 %ID; in the series on Muscle tissue [9], 0.97 %ID; in the series with Brain [10], 3.66 %ID; in the series on Liver [11], 2.93 %ID; in the series with Muscle tissue [12], 1.8 %ID. Also, the Drug uptake with Lung was 3.37 %ID; with Mus musculus [13] it was 0.63 %ID; in the series with Liver [14], 3.89 %ID; with Intestine it was 6.6 %ID; with Femur [15], 2.17 %ID; with Mus musculus [16], 0.52 %ID. Also, the Drug uptake with Pancreas was above 70%; with Stomach it was 3.12 %ID; in the series on Cerebellum it was 2.99 %ID; in series [18], 24.3 %ID. In addition, the Kp at 2 h in [4] came to 5.48. Moreover, the remaining at 1 h in series [17] is at least 95%.
